Results on nine compounds are retold here after ChEMBL document CHEMBL2157911, “Synthesis and biological evaluation of a series of podophyllotoxins derivatives as a class of potent antitubulin agents” (Bioorg Med Chem, 2012).

Structures are written as SMILES.

Test [1] relates to HeLa. Briefly: Cytotoxicity against human HeLa cells after 48 hrs. Type of test: functional, cell-based. The essentials:
(§1)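 Cells were grown in RPMI 1640 with 10% fetal serum, 2 mM L-glutamine, […], penicillin and streptomycin. Log-phase cells were seeded, left 24 h at 37 °C/5% CO2 to attach, then exposed to 0–100 µM compound for 48 h (DMSO <0.1%), five wells per concentration.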

Test [2] deals with K562. As to the kind of experiment: Cytotoxicity against human K562 cells after 48 hrs. Type of test: functional, cell-based. The settings on record: K562, 48 h. The gist of the method:
as §1

Test [3] relates to HepG2. As to the kind of experiment: Cytotoxicity against human HepG2 cells after 48 hrs. Type of test: functional, cell-based. The settings on record: HepG2, 48 h. The essentials: as §1
Test [4] has as its system SGC-7901. As to the kind of experiment: Cytotoxicity against human SGC7901 cells after 48 hrs. It is filed as functional, cell-based. The settings on record: SGC-7901, 48 h. The gist of the method:
as §1

Test [5] can be described thus: Inhibition of goat brain tubulin polymerization after 30 mins. Also on record: species or system Capra hircus. The essentials:
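Goat brain tubulin was purified by two polymerization–depolymerization cycles. Tubulin (10 µM) was incubated with compound at 0, 10, 20, 40 or 60 µM in buffer containing 20% glycerol and […] at 37 °C, then cooled to 0 °C. Assembly was followed turbidimetrically in a fluorescence plate reader.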

Broadly, the IC50 is the concentration at which inhibition is half-maximal. A higher IC50 goes with a need for much substance. Turning to `COc1cc([C@@H]2c3cc4c(cc3[C@@H](OCC/C(=N\S(C)(=O)=O)NCc3ccccc3)[C@H]3COC(=O)[C@H]23)OCO4)cc(OC)c1OC`, the 50% inhibitory concentration (IC50) in test [1] was found to be 11.2 µM; in test [2], 12.1 µM; in test [3], 17.9 µM; in test [4], 19.2 µM.
In the same order, the values of `COc1cc([C@@H]2c3cc4c(cc3[C@@H](OCC/C(=N\S(C)(=O)=O)N(C3CCCCC3)C3CCCCC3)[C@H]3COC(=O)[C@H]23)OCO4)cc(OC)c1OC` are 4.33 µM, 2.61 µM, 1.95 µM and 3.21 µM.
For the compound `COc1cc2c(c(OC)c1OC)-c1ccc(OC)c(=O)cc1[C@@H](NC(C)=O)CC2` [COLCHICINE], the concentration for half-maximal inhibition (IC50) in test [1] worked out at 0.1 µM; in test [2], 0.55 µM; in test [3], 0.02 µM; in test [4], 0.05 µM.
In the case of `COc1cc([C@@H]2c3cc4c(cc3[C@H](O)[C@H]3COC(=O)[C@H]23)OCO4)cc(OC)c1OC` [PODOFILOX], the IC50 in test [1] came out at 0.14 µM; in test [2], 4.51 µM; in test [3], 0.51 µM; in test [5] it was 24 µM; in test [4], 0.34 µM.
In the case of `COc1cc([C@@H]2c3cc4c(cc3[C@@H](OCC/C(N)=N\S(C)(=O)=O)[C@H]3COC(=O)[C@H]23)OCO4)cc(OC)c1OC`, the IC50 in test [1] worked out at 3.75 µM; in test [2], 3.48 µM; in test [3], 2.87 µM; in test [4] it was 4.31 µM.
In the case of `COc1cc([C@@H]2c3cc4c(cc3[C@@H](OCC/C(=N\S(C)(=O)=O)N3CCCCC3)[C@H]3COC(=O)[C@H]23)OCO4)cc(OC)c1OC`, the IC50 in test [1] was determined as 10.4 µM; in test [2], 9.01 µM; in test [3] it was 57.1 µM; in test [4] it was 18.2 µM.
In the case of `COc1cc([C@@H]2c3cc4c(cc3[C@@H](OCC/C(=N\S(C)(=O)=O)N3CCCC3)[C@H]3COC(=O)[C@H]23)OCO4)cc(OC)c1OC`, the IC50 in test [1] was determined as 5.99 µM; in test [2], 8.34 µM; in test [3], 20.8 µM; in test [4] it was 11.2 µM.
Consider `COc1cc([C@@H]2c3cc4c(cc3[C@@H](OCC/C(=N\S(C)(=O)=O)N(C)C)[C@H]3COC(=O)[C@H]23)OCO4)cc(OC)c1OC`, for which the IC50 in test [1] turned out to be 2.58 µM; in test [2], 5.18 µM; in test [3], 4.17 µM; in test [4] it was 3.71 µM.
Consider `CCCN(CCC)/C(CCO[C@@H]1c2cc3c(cc2[C@@H](c2cc(OC)c(OC)c(OC)c2)[C@H]2C(=O)OC[C@@H]21)OCO3)=N/S(C)(=O)=O`, for which the IC50 in test [1] turned out to be 2.63 µM; in test [2], 2.96 µM; in test [3] it was 2.14 µM; in test [4], 2.87 µM.
